Reference: ChEMBL document CHEMBL2034828, “Synthesis of β(1,3) oligoglucans exhibiting a Dectin-1 binding affinity and their biological evaluation” (Bioorg Med Chem, 2012)
Activity calls are given as the source filed them. No cut-off for these calls is given here.

Key:
[1] = target: T1, C-type lectin domain family 7 member A (Mus musculus) (UniProt Q6QLQ4); assay: Inhibition of mouse N-terminal hexahistidine-tagged C-type lectin domain of Dectin-1 expressed in Escherichia coli BL21 (DE3) binding to solid-supported schizophyllan pretreated for 30 mins prior SPG addition measured after 1 hr by competitive ELISA relative to SPG
T1 sequence (whole entry): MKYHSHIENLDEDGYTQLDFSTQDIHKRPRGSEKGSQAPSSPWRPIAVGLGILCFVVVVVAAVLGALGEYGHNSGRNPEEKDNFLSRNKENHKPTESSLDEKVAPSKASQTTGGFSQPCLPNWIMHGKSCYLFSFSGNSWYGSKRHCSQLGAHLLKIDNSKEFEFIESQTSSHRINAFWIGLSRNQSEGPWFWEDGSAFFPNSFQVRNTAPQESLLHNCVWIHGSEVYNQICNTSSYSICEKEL

[2] = target: T2, C-type lectin domain family 7 member A (Homo sapiens) (UniProt Q9BXN2); assay: Agonist activity at Dectin-1 expressed in human 293T cells assessed as LPS-mediated NF-kappaB activation after 6 hrs by dual luciferase reporter gene assay; assay type: functional, cell-based
T2 sequence (whole entry): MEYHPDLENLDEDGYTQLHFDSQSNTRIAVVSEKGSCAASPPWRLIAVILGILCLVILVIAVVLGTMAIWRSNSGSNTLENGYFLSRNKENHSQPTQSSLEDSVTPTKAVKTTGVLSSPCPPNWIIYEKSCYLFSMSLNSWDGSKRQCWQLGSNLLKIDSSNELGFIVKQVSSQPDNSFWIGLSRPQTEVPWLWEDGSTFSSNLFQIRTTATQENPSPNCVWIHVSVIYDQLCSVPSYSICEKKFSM
Procedure, shortened: (§1)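 293T cells were plated at 1 × 10⁴ cells/well in DMEM with 10% FBS for 20 h at 37 °C, 5% CO₂. They were then lipofected for 18 h. Dectin-1 wells received Dectin-1A, CARD9 and Bcl10 plasmids; TLR4 wells received TLR4 and MD-2 plasmids. Both received NF-κB-RE firefly and TK-Renilla reporters. Cells were stimulated 6 h with oligosaccharides, SPG, or oligosaccharides plus LPS. Read-out was the firefly/Renilla dual-luciferase ratio.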

[3] = target: T1, C-type lectin domain family 7 member A (Mus musculus); assay: Binding affinity to mouse N-terminal hexahistidine-tagged C-type lectin domain of Dectin-1 expressed in Escherichia coli BL21 (DE3) by STD-NMR analysis
Procedure, shortened: (§2)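 Protein was mouse Dectin-1 CTLD (Gly113–Leu244) with an N-terminal His6 tag and thrombin site, expressed in E. coli BL21(DE3)codonplus in LB. Expression was induced 6 h at 37 °C. Inclusion bodies were solubilized in 8 M urea, 50 mM Tris-HCl pH 8.0, 50 mM NaCl. Protein was refolded 16 h at 4 °C by dilution into 200 mM Tris-HCl pH 8.0, 0.4 M L-arginine, 5.0 mM GSH, 0.5 mM GSSG, then purified. Ligand was titrated at 0–25 molar equivalents with ¹H NMR monitoring.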

[4] = target: Toll-like receptor 4 (Homo sapiens) (UniProt O00206); assay: Agonist activity at TLR4 expressed in human 293T cells assessed as LPS-mediated NF-kappaB activation after 6 hrs by dual luciferase reporter gene assay; assay type: functional, cell-based; procedure, shortened: as §1
Sequence of Toll-like receptor 4 (Homo sapiens) (O00206 whole entry, the tested form may be a part): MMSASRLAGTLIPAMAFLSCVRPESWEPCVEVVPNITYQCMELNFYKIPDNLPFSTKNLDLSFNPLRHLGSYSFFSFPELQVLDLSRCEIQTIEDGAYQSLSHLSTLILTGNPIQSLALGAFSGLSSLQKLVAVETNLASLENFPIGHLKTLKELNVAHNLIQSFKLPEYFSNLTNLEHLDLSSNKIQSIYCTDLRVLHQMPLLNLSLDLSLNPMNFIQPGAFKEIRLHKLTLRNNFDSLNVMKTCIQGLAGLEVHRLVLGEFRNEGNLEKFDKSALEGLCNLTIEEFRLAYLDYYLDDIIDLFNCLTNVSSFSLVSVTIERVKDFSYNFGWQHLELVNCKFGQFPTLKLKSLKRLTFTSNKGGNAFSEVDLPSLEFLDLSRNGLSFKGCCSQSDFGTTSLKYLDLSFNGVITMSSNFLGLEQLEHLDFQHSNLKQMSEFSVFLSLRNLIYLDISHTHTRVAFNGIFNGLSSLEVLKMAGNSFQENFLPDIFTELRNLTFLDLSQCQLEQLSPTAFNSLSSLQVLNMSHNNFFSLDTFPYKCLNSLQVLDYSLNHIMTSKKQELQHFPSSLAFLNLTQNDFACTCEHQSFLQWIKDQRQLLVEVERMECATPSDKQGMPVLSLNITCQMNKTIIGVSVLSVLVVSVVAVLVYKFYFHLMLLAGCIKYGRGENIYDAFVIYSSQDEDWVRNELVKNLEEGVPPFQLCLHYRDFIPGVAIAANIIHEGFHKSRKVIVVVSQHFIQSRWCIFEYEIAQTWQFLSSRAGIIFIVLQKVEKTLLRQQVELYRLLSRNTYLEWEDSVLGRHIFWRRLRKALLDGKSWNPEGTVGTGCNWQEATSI

[5] = target: T1, C-type lectin domain family 7 member A (Mus musculus); assay: Binding affinity to mouse N-terminal hexahistidine-tagged C-type lectin domain of Dectin-1 expressed in Escherichia coli BL21 (DE3) by measuring saturation transfer difference amplification factor; procedure, shortened: as §2

Structure (SMILES) | fold change (FC) [1] | Activity [2] | Activity [3] | Activity [4] | Activity [5] | Activity [1]
NCCCCCCO[C@@H]1O[C@H](CO)[C@@H](O)[C@H](O[C@@H]2O[C@H](CO)[C@@H](O)[C@H](O[C@@H]3O[C@H](CO)[C@@H](O)[C@H](O[C@@H]4O[C@H](CO)[C@@H](O)[C@H](O[C@@H]5O[C@H](CO)[C@@H](O)[C@H](O[C@@H]6O[C@H](CO)[C@@H](O)[C@H](O[C@@H]7O[C@H](CO)[C@@H](O)[C@H](O[C@@H]8O[C@H](CO)[C@@H](O)[C@H](O[C@@H]9O[C@H](CO)[C@@H](O)[C@H](O[C@@H]%10O[C@H](CO)[C@@H](O)[C@H](O[C@@H]%11O[C@H](CO)[C@@H](O)[C@H](O[C@@H]%12O[C@H](CO)[C@@H](O)[C@H](O[C@@H]%13O[C@H](CO)[C@@H](O)[C@H](O[C@@H]%14O[C@H](CO[C@@H]%15O[C@H](CO)[C@@H](O)[C@H](O)[C@H]%15O)[C@@H](O)[C@H](O[C@@H]%15O[C@H](CO)[C@@H](O)[C@H](O[C@@H]%16O[C@H](CO)[C@@H](O)[C@H](O)[C@H]%16O)[C@H]%15O)[C@H]%14O)[C@H]%13O)[C@H]%12O)[C@H]%11O)[C@H]%10O)[C@H]9O)[C@H]8O)[C@H]7O)[C@H]6O)[C@H]5O)[C@H]4O)[C@H]3O)[C@H]2O)[C@H]1O | 10 | Active |  |  |  | 
NCCCCCCO[C@@H]1O[C@H](CO)[C@@H](O)[C@H](O[C@@H]2O[C@H](CO)[C@@H](O)[C@H](O[C@@H]3O[C@H](CO)[C@@H](O)[C@H](O[C@@H]4O[C@H](CO)[C@@H](O)[C@H](O[C@@H]5O[C@H](CO)[C@@H](O)[C@H](O[C@@H]6O[C@H](CO[C@@H]7O[C@H](CO)[C@@H](O)[C@H](O)[C@H]7O)[C@@H](O)[C@H](O[C@@H]7O[C@H](CO)[C@@H](O)[C@H](O[C@@H]8O[C@H](CO)[C@@H](O)[C@H](O)[C@H]8O)[C@H]7O)[C@H]6O)[C@H]5O)[C@H]4O)[C@H]3O)[C@H]2O)[C@H]1O |  | inactive |  |  |  | inactive
NCCCCCCO[C@@H]1O[C@H](CO)[C@@H](O)[C@H](O[C@@H]2O[C@H](CO)[C@@H](O)[C@H](O[C@@H]3O[C@H](CO)[C@@H](O)[C@H](O[C@@H]4O[C@H](CO)[C@@H](O)[C@H](O[C@@H]5O[C@H](CO)[C@@H](O)[C@H](O[C@@H]6O[C@H](CO)[C@@H](O)[C@H](O[C@@H]7O[C@H](CO)[C@@H](O)[C@H](O[C@@H]8O[C@H](CO)[C@@H](O)[C@H](O)[C@H]8O)[C@H]7O)[C@H]6O)[C@H]5O)[C@H]4O)[C@H]3O)[C@H]2O)[C@H]1O |  | inactive |  | inactive |  | inactive

The remaining lines, values ahead:

fold change (FC) [1] | Activity [2] | Activity [3] | Activity [4] | Activity [5] | Activity [1] | Structure (SMILES)
10 | Active | Active | inactive | Active |  | NCCCCCCO[C@@H]1O[C@H](CO)[C@@H](O)[C@H](O[C@@H]2O[C@H](CO)[C@@H](O)[C@H](O[C@@H]3O[C@H](CO)[C@@H](O)[C@H](O[C@@H]4O[C@H](CO)[C@@H](O)[C@H](O[C@@H]5O[C@H](CO)[C@@H](O)[C@H](O[C@@H]6O[C@H](CO)[C@@H](O)[C@H](O[C@@H]7O[C@H](CO)[C@@H](O)[C@H](O[C@@H]8O[C@H](CO)[C@@H](O)[C@H](O[C@@H]9O[C@H](CO)[C@@H](O)[C@H](O[C@@H]%10O[C@H](CO)[C@@H](O)[C@H](O[C@@H]%11O[C@H](CO)[C@@H](O)[C@H](O[C@@H]%12O[C@H](CO)[C@@H](O)[C@H](O[C@@H]%13O[C@H](CO)[C@@H](O)[C@H](O[C@@H]%14O[C@H](CO)[C@@H](O)[C@H](O[C@@H]%15O[C@H](CO)[C@@H](O)[C@H](O[C@@H]%16O[C@H](CO)[C@@H](O)[C@H](O)[C@H]%16O)[C@H]%15O)[C@H]%14O)[C@H]%13O)[C@H]%12O)[C@H]%11O)[C@H]%10O)[C@H]9O)[C@H]8O)[C@H]7O)[C@H]6O)[C@H]5O)[C@H]4O)[C@H]3O)[C@H]2O)[C@H]1O
 | inactive |  |  |  | inactive | NCCCCCCO[C@@H]1O[C@H](CO)[C@@H](O)[C@H](O[C@@H]2O[C@H](CO)[C@@H](O)[C@H](O[C@@H]3O[C@H](CO)[C@@H](O)[C@H](O[C@@H]4O[C@H](CO)[C@@H](O)[C@H](O[C@@H]5O[C@H](CO)[C@@H](O)[C@H](O[C@@H]6O[C@H](CO)[C@@H](O)[C@H](O[C@@H]7O[C@H](CO)[C@@H](O)[C@H](O[C@@H]8O[C@H](CO)[C@@H](O)[C@H](O[C@@H]9O[C@H](CO)[C@@H](O)[C@H](O[C@@H]%10O[C@H](CO[C@@H]%11O[C@H](CO)[C@@H](O)[C@H](O)[C@H]%11O)[C@@H](O)[C@H](O[C@@H]%11O[C@H](CO)[C@@H](O)[C@H](O[C@@H]%12O[C@H](CO)[C@@H](O)[C@H](O)[C@H]%12O)[C@H]%11O)[C@H]%10O)[C@H]9O)[C@H]8O)[C@H]7O)[C@H]6O)[C@H]5O)[C@H]4O)[C@H]3O)[C@H]2O)[C@H]1O
 | inactive |  | inactive |  | inactive | NCCCCCCO[C@@H]1O[C@H](CO)[C@@H](O)[C@H](O[C@@H]2O[C@H](CO)[C@@H](O)[C@H](O[C@@H]3O[C@H](CO)[C@@H](O)[C@H](O[C@@H]4O[C@H](CO)[C@@H](O)[C@H](O[C@@H]5O[C@H](CO)[C@@H](O)[C@H](O[C@@H]6O[C@H](CO)[C@@H](O)[C@H](O[C@@H]7O[C@H](CO)[C@@H](O)[C@H](O[C@@H]8O[C@H](CO)[C@@H](O)[C@H](O[C@@H]9O[C@H](CO)[C@@H](O)[C@H](O[C@@H]%10O[C@H](CO)[C@@H](O)[C@H](O[C@@H]%11O[C@H](CO)[C@@H](O)[C@H](O[C@@H]%12O[C@H](CO)[C@@H](O)[C@H](O)[C@H]%12O)[C@H]%11O)[C@H]%10O)[C@H]9O)[C@H]8O)[C@H]7O)[C@H]6O)[C@H]5O)[C@H]4O)[C@H]3O)[C@H]2O)[C@H]1O
